Measured values from different studies.
Lines come from different studies, so protocols differ.
Target: Serine/threonine-protein kinase WNK1 (WNK1, Homo sapiens, UniProt Q9H4A3)

COc1ccc2cc(OCC3(C(=O)O)CN(C(=O)c4ccc(F)cc4)C3)ccc2c1  remaining binding (cell-free assay; competition with immobilised ligand; 1 µM): 84%
COc1cc(/C=C/C(=O)CC(=O)/C=C/c2ccc(O)c(OC)c2)ccc1O  activity vs control (enzyme activity; inhibitor; 1 µM): 98%
Nc1ncnc2occ(-c3ccc(NC(=O)Nc4cc(C(F)(F)F)ccc4F)cc3)c12  remaining signal (cell-free assay; inhibitor; 20 µM): 87%
C[C@@H]1CCN(c2nccc(-c3cnn4ncccc34)n2)C1  remaining binding (binding; 1 µM): 92%
N#Cc1ccc(Nc2ccc3[nH]c(=O)[nH]c3c2)c(Cl)c1  remaining binding (cell-free assay; competition with immobilised ligand; 1 µM): 100%
O=C(Nc1cnn(-c2csc(C(=O)NC3COC3)c2)c1)Nc1c(F)cccc1Cl  remaining activity (enzyme activity; inhibitor; 5 µM): 93.3%
FC(F)(F)Oc1cccc(-c2cnc3ccc(-c4ccncc4)nn23)c1  activity vs control (enzyme activity; inhibitor; radiometric; 5 µM): 99%
O=C(CSc1nc2nccnc2c(=O)n1CCc1ccccc1)Nc1nccs1  inhibition (enzyme activity; inhibitor; 10 µM): 1%
Cn1cncc1C1=CN(c2ncnc3[nH]cnc23)CCS1  inhibition (enzyme activity; inhibitor; radiometric; 2 µM): 10.7%
CC(C)(C)c1nc(-c2cccc(NS(=O)(=O)c3c(F)cccc3F)c2F)c(-c2ccnc(N)n2)s1  remaining activity (enzyme activity; inhibitor; radiometric; 1 µM): 98%
Cc1sc(C(=O)NC2COC2)cc1-n1cc(NC(=O)Nc2c(F)cccc2Cl)cn1  remaining activity (enzyme activity; inhibitor; 10 µM): 88.9%
CC(C)(O)[C@H]1CC[C@H](Nc2ccc3ncc(-c4cccc(C(F)(F)F)c4)n3n2)CC1  remaining activity (enzyme activity; inhibitor; 1 µM): 92.6%
CN(c1ccnc(CNc2nc(Nc3ccc4c(c3)CC(=O)N4)ncc2C(F)(F)F)n1)S(C)(=O)=O  remaining binding (cell-free assay; competition with immobilised ligand; 1 µM): 87%
COc1cc(Nc2cnc(C#N)c(O[C@H](C)CN(C)C)n2)ncc1-c1cnn(C)c1  remaining activity (enzyme activity; inhibitor; radiometric; 10 µM): 75%
C[C@@H]1CN(c2cc(-c3nn(C)c4ccc(OC5(C)CC5)cc34)ncn2)C[C@H](C)O1  remaining binding (cell-free assay; competition with immobilised ligand; 1 µM): 82%
COc1cc(Cl)c(C(=O)N[C@@H](CN[C@H]2CC[C@@H](N)CC2)Cc2ccc(C#N)cc2)cc1-c1ccc(CN[C@H](C)c2ccc(C)cc2)o1  remaining activity (enzyme activity; inhibitor; 1 µM): 109%
